ChEMBL document CHEMBL1122650, “Synthesis and central nervous system properties of 2-[(alkoxycarbonyl)amino]-4(5)-phenyl-2-imidazolines” (J Med Chem, 1984)
Activity calls are given as the source filed them. The calls are words filed in the database; no cut-off is given here.

System: not listed separately
Assay: HPLC capacity factor (k')
Format: ADME
Conditions: not given
For `COC(=O)NC1=NC(c2ccc(C=O)cc2)CN1C` (configuration not stated), the “Log k'” value was -0.53. For `COC(=O)NC1=NC(c2cccc(Br)c2)CN1` (configuration not stated), the “Log k'” value was 0.5. For `COC(=O)NC1=NC(c2cc(Br)ccc2Br)CN1C` (configuration not stated), the “Log k'” value was 0.98.

System: Mus musculus
Assay: Compound was evaluated in vivo for reserpine hypothermia after oral administration in mouse. Minimum active dose was reported, with the percent reversal at 10 mg/kg in parenthesis.
Format: functional
Conditions: not given
Method in brief: (§1)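 Male HLa (ICR) BR mice (18-24 g), groups of eight, dosed ip with 5 mg/kg reserpine 2 h before oral test compound given as aqueous solution. Rectal temperature measured hourly; 1-4-h thermia assessed by analysis of variance.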
For `CN1C(=O)CN=C(c2ccccc2)c2cc(Cl)ccc21` [DIAZEPAM], the ED50 was 1 mg/kg. `CCC1(c2ccccc2)C(=O)NC(=O)NC1=O` [PHENOBARBITAL] showed an ED50 of 22 mg/kg. `CNC1=Nc2ccc(Cl)cc2C(c2ccccc2)=[N+]([O-])C1` [CHLORDIAZEPOXIDE] gave an ED50 of 5 mg/kg.

System: Mus musculus
Assay: Compound was evaluated in vivo for reserpine hypothermia after oral administration in mouse. Minimum active dose was reported, with the percent reversal at 10 mg/kg in parenthesis; I=inactive
Format: functional, organism-based
Parameters: dose 10 mg/kg
Conditions: not given
Method in brief: (§2)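 Male HLa (ICR) BR mice, 18-24 g, in groups of eight; reserpine 5 mg/kg ip given 2 h before oral test compound as aqueous solution. Rectal temperature taken hourly; 1-4-h hypothermia assessed by analysis of variance.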
With `COC(=O)NC1=NC(c2ccc(C=O)cc2)CN1C` (configuration not stated) the ED50 was “inactive”.

Species on record: Mus musculus
Assay: Inhibition of radioactive NE [3H]norepinephrine uptake into mouse heart
Format: functional
Conditions: not given
Method in brief: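 Mice dosed ip (aqueous solution) before iv [3H]NE; hearts removed 3 h after label, washed, weighed, dissolved in Protosol and counted as dpm per mg tissue. Dose-response from linear regression.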
Molecule `CN(C)CCCN1c2ccccc2CCc2ccccc21` [IMIPRAMINE] has an ED50 of 6.7 mg/kg.

Species on record: Mus musculus
Assay: Compound was evaluated for antagonism of reserpine induced hypothermia;I= Inactive.
Format: functional, organism-based
Conditions: not given
Method in brief: as §1
In the case of `CNC1=Nc2ccc(Cl)cc2C(c2ccccc2)=[N+]([O-])C1` [CHLORDIAZEPOXIDE], the HYPO is reported as “inactive”.

Species on record: Mus musculus
Assay: Mouse behavior activity was determined; D = Depressant
Format: functional, organism-based
Conditions: not given
Method in brief: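 Male Simonsen (ICR) fBR mice (18-24 g) given 3, 10, 30, 100, 300 or 1000 mg/kg ip as aqueous solution and observed for behaviour in groups of three.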
With `CN1C(=O)CN=C(c2ccccc2)c2cc(Cl)ccc21` [DIAZEPAM] the Mouse behavior activity was “Depressant”. With `CCC1(c2ccccc2)C(=O)NC(=O)NC1=O` [PHENOBARBITAL] the Mouse behavior activity was “Depressant”. In the case of `CNC1=Nc2ccc(Cl)cc2C(c2ccccc2)=[N+]([O-])C1` [CHLORDIAZEPOXIDE], the Mouse behavior activity is reported as “Depressant”.

Species on record: Mus musculus
Assay: Mouse behavior activity was determined; Inactive
Format: functional, organism-based
Conditions: not given
Method in brief: (§3)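 Male Simonsen (ICR) fBR mice, 18-24 g, groups of three, given 3, 10, 30, 100, 300 or 1000 mg/kg ip as aqueous solution and observed for behavioral profile; deaths followed up to 7 days.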
In the case of `COC(=O)NC1=NC(c2ccc(O)cc2)CN1` (configuration not stated), the Mouse behavior activity is reported as “inactive”.

Species on record: Mus musculus
Assay: Mouse behavior activity was determined; Dwk= Depressant Weak
Format: functional, organism-based
Conditions: not given
Method in brief: as §3
For `COC(=O)NC1=NC(c2cccc(Br)c2)CN1` (configuration not stated), the Mouse behavior activity was “Depressant - weak”. For `COC(=O)NC1=NC(c2cc(Br)ccc2Br)CN1C` (configuration not stated), the Mouse behavior activity was “Depressant - weak”.

Species on record: Mus musculus
Assay: Mouse behavior activity was determined; Dwk= Depressant(Weak)
Format: functional, organism-based
Conditions: not given
Method in brief: as §3
For `COC(=O)NC1=NC(c2ccc(C=O)cc2)CN1C` (configuration not stated), the Mouse behavior activity was “Depressant - weak”.

System: not listed separately
Assay: Compound was evaluated for lethal dose in mouse in groups of ten (values in parentheses indicates 95% confidence limits)
Format: toxicity, organism-based
Conditions: in vivo
`CCC1(c2ccccc2)C(=O)NC(=O)NC1=O` [PHENOBARBITAL] showed an LD50 of 222 mg/kg. Work on `CNC1=Nc2ccc(Cl)cc2C(c2ccccc2)=[N+]([O-])C1` [CHLORDIAZEPOXIDE] yielded an LD50 of 254 mg/kg.

Species on record: Mus musculus
Assay: Compound was evaluated for maximal electroshock antagonism (MES) against mice
Format: functional
Conditions: not given
Method in brief: (§4)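 Male HLa (ICR) BR mice, groups of eight to ten, dosed ip (aqueous solution) 15 min before transcorneal electroshock (50 mA, 0.2 s). End point: abolition of tonic hind-limb extension; quantal ED50 by Litchfield-Wilcoxon.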
With `CN(C)CCCN1c2ccccc2CCc2ccccc21` [IMIPRAMINE] the ED50 was 15 mg/kg. `COC(=O)NC1=NC(c2cccc(Br)c2)CN1` (configuration not stated) gave an ED50 of ~68 mg/kg. `COC(=O)NC1=NC(c2cc(Br)ccc2Br)CN1C` (configuration not stated) gave an ED50 of 45 mg/kg.

Species on record: Mus musculus
Assay: Compound was evaluated for maximal electroshock antagonism (MES) against mice; I=inactive
Format: functional, organism-based
Conditions: not given
Method in brief: as §4
For `COC(=O)NC1=NC(c2ccc(C=O)cc2)CN1C` (configuration not stated), the ED50 was “inactive”.

Species on record: Mus musculus
Assay: Compound was evaluated for maximal electroshock antagonism (MES) against mice; Inactive
Format: functional, organism-based
Conditions: not given
Method in brief: as §4
For `COC(=O)NC1=NC(c2ccc(O)cc2)CN1` (configuration not stated), the ED50 was “inactive”.

System: Mus musculus
Assay: Reserpine hypothermia antagonism in mouse administered perorally with 5 mg/kg of reserpine 2 hour prior to test compound administration
Format: functional
Conditions: route oral
In the case of `CN(C)CCCN1c2ccccc2CCc2ccccc21` [IMIPRAMINE], the Reserpine hypothermia is reported as 0.63 mg/kg.

Species on record: Mus musculus
Assay: Righting ability was determined in mice […] rapid rolling (aroused)
Format: functional
Conditions: not given
Method in brief: (§5)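 Male Simonsen (ICR) fBR mice, 18-24 g, groups of ten, dosed with aqueous compound. Righting ability checked before (unaroused) and after (aroused) rapid rolling in the hand; ED50 by Litchfield-Wilcoxon method.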
For `CN1C(=O)CN=C(c2ccccc2)c2cc(Cl)ccc21` [DIAZEPAM], the Loss of righting reflex was 136 mg/kg. For `CCC1(c2ccccc2)C(=O)NC(=O)NC1=O` [PHENOBARBITAL], the Loss of righting reflex was 107 mg/kg. For `CNC1=Nc2ccc(Cl)cc2C(c2ccccc2)=[N+]([O-])C1` [CHLORDIAZEPOXIDE], the Loss of righting reflex was 140 mg/kg.

Species on record: Mus musculus
Assay: Righting ability was determined in mice before rapid rolling (unaroused)
Format: functional
Conditions: not given
Method in brief: as §5
Molecule `CN1C(=O)CN=C(c2ccccc2)c2cc(Cl)ccc21` [DIAZEPAM] has a Loss of righting reflex of 67 mg/kg. With `CCC1(c2ccccc2)C(=O)NC(=O)NC1=O` [PHENOBARBITAL] the Loss of righting reflex was 60 mg/kg. Molecule `CNC1=Nc2ccc(Cl)cc2C(c2ccccc2)=[N+]([O-])C1` [CHLORDIAZEPOXIDE] has a Loss of righting reflex of 53 mg/kg.

Species on record: Rattus norvegicus
Assay: Inhibition of the 5-HT [14C]5-HT uptake by rat brain slices In vitro
Format: functional
Conditions: not given
Method in brief: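 Rat cerebral cortex slices, 5 mg tissue per mL Krebs-Henseleit buffer, incubated at 37 °C with [3H]NE or [14C]5-HT; blanks at 4 °C, undosed controls. Stopped after 20 min by filtration; slice radioactivity counted; IC50 from linear regression of uptake inhibition.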
`CN(C)CCCN1c2ccccc2CCc2ccccc21` [IMIPRAMINE] gave an IC50 of 5.3 µM.

Species on record: Rattus norvegicus
Assay: Inhibition of the NE [3H]Norepinephrine uptake by rat brain slices In vitro
Format: functional
Conditions: not given
`CN(C)CCCN1c2ccccc2CCc2ccccc21` [IMIPRAMINE] showed an IC50 of 3.8 µM.

Species on record: Mus musculus
Assay: Mouse behavior activity was determined; S-D=Stimulant-Depressant
Format: functional, organism-based
Conditions: not given
Method in brief: as §3
For `CN(C)CCCN1c2ccccc2CCc2ccccc21` [IMIPRAMINE], the Mouse behavior activity was “Stimulant”.

Species on record: Mus musculus
Assay: Compound was evaluated for maximal electroshock antagonism (MES) against mice (values in parentheses indicates 95% confidence limits)
Format: functional
Conditions: not given
Method in brief: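 Male HLa (ICR) BR mice, groups of eight to ten, given compound ip as aqueous solution 15 min before transcorneal electroshock (50 mA, 0.2 s). End point was abolition of tonic hind-limb extension; quantal ED50 derived by Litchfield-Wilcoxon.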
`CN1C(=O)CN=C(c2ccccc2)c2cc(Cl)ccc21` [DIAZEPAM] showed an ED50 of 7 mg/kg. Work on `CCC1(c2ccccc2)C(=O)NC(=O)NC1=O` [PHENOBARBITAL] yielded an ED50 of 15 mg/kg.

Species on record: Mus musculus
Assay: Evaluated for antagonism of reserpine induced hypothermia
Format: functional
Conditions: not given
Method in brief: as §2
In the case of `CN(C)CCCN1c2ccccc2CCc2ccccc21` [IMIPRAMINE], the HYPO is reported as <0.5 mg/kg. With `COC(=O)NC1=NC(c2ccc(C=O)cc2)CN1C` (configuration not stated) the HYPO was >0.5 mg/kg. In the case of `COC(=O)NC1=NC(c2cc(Br)ccc2Br)CN1C` (configuration not stated), the HYPO is reported as <0.5 mg/kg.

System: not listed separately
Assay: Lethal dose in mouse, in groups of ten
Format: toxicity, organism-based
Conditions: in vivo
`COC(=O)NC1=NC(c2ccc(O)cc2)CN1` (configuration not stated) showed an LD50 of 700 mg/kg. With `COC(=O)NC1=NC(c2ccc(C=O)cc2)CN1C` (configuration not stated) the LD50 was > 300 mg/kg. `COC(=O)NC1=NC(c2cccc(Br)c2)CN1` (configuration not stated) showed an LD50 of 300 mg/kg. In the case of `COC(=O)NC1=NC(c2cc(Br)ccc2Br)CN1C` (configuration not stated), the LD50 is reported as 500 mg/kg.
